Molecules are shown by their SMILES.

For one series, the system named is HL-60 cells. Briefly: Cell proliferation assay. The series is classed as cell-based, human. The following applies: HL-60 treated with VDR siRNA; same concentrations as non-transfected cells.
For the next series, the system named is IGF-II. In words: Human apoptosis antibody array, HL-60 cells. It counts as cell-based. The following applies: 1,25(OH)2D3 (20 nM), 18 hours. In outline:
(§1)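 Lysates in kit lysis buffer went onto a blocked glass-chip array of 44 apoptosis capture antibodies spotted in duplicate, 18 h at 4 °C. Biotinylated detection antibodies and fluorescent streptavidin were each applied 2 h at room temperature. A fluorescence scan gave spot intensities.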

The subject of another series is Caco2 cells. Briefly: Cell proliferation assay. The following applies: 100 nM 1,25(OH)2D3, 5 days. It counts as cell-based, human.
The next series relates to NCoR. Briefly: ChIP at the CYP24A1 promoter in HL-60 cells, NCoR antibody. The series is classed as cell-based, human. The settings on record: 20 nM 1,25(OH)2D3, 18 hours.
For another series, the system named is SKOV3 cells. In words: Cell proliferation assay. The series is classed as cell-based, human. The following applies: 100 nM 1,25(OH)2D3, 5 days.
In the next series the test system is caspase 7. In words: rt-PCR mRNA levels in HL-60 cells. The series is classed as cell-based, human. The following applies: 20 nM 1,25(OH)2D3, 18 hours.
For a further series, the system named is CYP3A4. Briefly: rt-PCR mRNA levels in HL-60 cells. The settings on record: 18 hours, 1,25(OH)2D3 (20 nM), PS121912 (3 µM) or a combination thereof. The series is classed as cell-based, human.
Another series concerns caspase 3. In words: rt-PCR mRNA levels in HL-60 cells. The series is classed as cell-based, human. The following applies: 20 nM 1,25(OH)2D3, 18 hours.
For a further series, the system named is Survivin. In words: Human apoptosis antibody array, HL-60 cells. It counts as cell-based. The following applies: 1,25(OH)2D3 (20 nM), 18 hours. An outline of the steps:
as §1

The test system of a further series is HTRA. In words: Human apoptosis antibody array, HL-60 cells. The series is classed as cell-based. The settings on record: 1,25(OH)2D3 (20 nM), 18 hours. In outline:
as §1

For the next series, the system named is SRC2. Briefly: ChIP at the CYP24A1 promoter in HL-60 cells, SRC2 antibody. The settings on record: 20 nM 1,25(OH)2D3, 18 hours. The series is classed as cell-based, human.

Regarding `C=C1/C(=C\C=C2/CCC[C@]3(C)[C@@H]([C@H](C)CCCC(C)(C)O)CC[C@@H]23)C[C@@H](O)C[C@@H]1O` [1,25(OH)2D3, 1,25-dihydroxyvitamin D3], in the series on HL-60 cells, the “antiproliferation effect in VDR siRNA treated cells” value is reported as “abolished”. In addition, the IGF-II protein level result in the series with IGF-II was “induced”. Besides, the antiproliferative effect entry with Caco2 cells and with SKOV3 cells was “minor antiproliferative effect” each time. For the same compound, the “interaction between VDR and NCoR at the CYP24A1 promoter” value in the series on NCoR was “reduced”. Besides, the “caspase 7 mRNA levels” value in the series with caspase 7 is “no change”. Moreover, the “mRNA levels of CYP3A4” value in the series with CYP3A4 is on record as “not altered”. In the series with caspase 3, the “caspase 3 mRNA levels” value is listed as “no change”. In the series on Survivin, the Survivin protein level entry is recorded as “reduced”. Moreover, the HTRA protein level entry with HTRA is “upregulated”. Besides, the “SRC2 recruitment at the CYP24A1 promoter” value in the series with SRC2 is on record as “recruitment of coactivator SRC2”.
